Test results taken from ChEMBL document CHEMBL2429732, “Aminopyrazole-Phenylalanine Based GPR142 Agonists: Discovery of Tool Compound and in Vivo Efficacy Studies” (ACS Med Chem Lett, 2013).
Activity calls are given as the source filed them. No cut-off for these calls is given here.

Experiments:
[1] = Bioavailability in rat at 2 mg/kg, sc; type: ADME, organism-based; settings: in vivo
[2] = Half life in rat at 0.5 mg/kg, iv; type: ADME, organism-based; design: dose 0.5 mg/kg, route intravenous; settings: in vivo
Mus musculus [3] = experiment: Antidiabetic activity in mouse bearing human islets assessed as reduction of plasma glucose AUC at 10 mg/kg, sc administered 15 mins before glucose challenge measured up to 90 mins; design: scale not given: the % may be the effect or the level left; settings: route subcutaneous
Cytochrome P450 2D6 = Cytochrome P450 2D6 (Homo sapiens, UniProt P10635); experiment: Inhibition of CYP2D6 (unknown origin); type: ADME
[4] = Permeability across human Caco2 cells; type: ADME, cell-based; settings: Caco-2, read-out: permeability
[5] = molecular target: T1, Probable G-protein coupled receptor 142 (Mus musculus) (UniProt Q7TQN9); experiment: Ex vivo agonist activity at GPR142 in wild type mouse islets assessed as stimulation of insulin secretion at 3 to 10 uM by ELISA in presence of glucose
T1 sequence (whole entry): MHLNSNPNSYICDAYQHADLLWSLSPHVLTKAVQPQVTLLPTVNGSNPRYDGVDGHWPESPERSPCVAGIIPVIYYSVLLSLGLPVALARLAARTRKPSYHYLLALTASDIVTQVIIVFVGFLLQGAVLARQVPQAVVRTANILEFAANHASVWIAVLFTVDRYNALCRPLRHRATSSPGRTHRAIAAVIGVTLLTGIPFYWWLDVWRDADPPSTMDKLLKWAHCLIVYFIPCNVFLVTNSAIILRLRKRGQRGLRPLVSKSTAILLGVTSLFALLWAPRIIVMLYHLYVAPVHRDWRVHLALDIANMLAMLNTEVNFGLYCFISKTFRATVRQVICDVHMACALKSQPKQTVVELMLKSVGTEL
Summary of the method: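 Islets from wild-type and GPR142 knockout mice incubated with compound at 3.0 and 10.0 μM in presence of 16.7 mM glucose; insulin secretion measured.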

Macaca fascicularis = organism: Macaca fascicularis; experiment: Agonist activity at cynomolgus monkey GPR142 relative to tryptophan
Summary of the method: (§1)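 Inositol phosphate accumulation in HEK293 cells transfected with mouse or cynomolgus monkey receptor plasmid, tritiated inositol labelling, compounds in HBSS/0.01% BSA plus 10 mM LiCl, 37 °C for 1 h, SPA scintillation read-out; maximal efficacy expressed relative to tryptophan response.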

[6] = molecular target: T2, Probable G-protein coupled receptor 142 (Homo sapiens, UniProt Q7Z601); experiment: Agonist activity at human GPR142 expressed in HEK293 cells assessed as inositol phosphate accumulation using [3H]-inositol after 1 hr by scintillation counting; type: functional, cell-based
T2 sequence (Q7Z601 whole entry): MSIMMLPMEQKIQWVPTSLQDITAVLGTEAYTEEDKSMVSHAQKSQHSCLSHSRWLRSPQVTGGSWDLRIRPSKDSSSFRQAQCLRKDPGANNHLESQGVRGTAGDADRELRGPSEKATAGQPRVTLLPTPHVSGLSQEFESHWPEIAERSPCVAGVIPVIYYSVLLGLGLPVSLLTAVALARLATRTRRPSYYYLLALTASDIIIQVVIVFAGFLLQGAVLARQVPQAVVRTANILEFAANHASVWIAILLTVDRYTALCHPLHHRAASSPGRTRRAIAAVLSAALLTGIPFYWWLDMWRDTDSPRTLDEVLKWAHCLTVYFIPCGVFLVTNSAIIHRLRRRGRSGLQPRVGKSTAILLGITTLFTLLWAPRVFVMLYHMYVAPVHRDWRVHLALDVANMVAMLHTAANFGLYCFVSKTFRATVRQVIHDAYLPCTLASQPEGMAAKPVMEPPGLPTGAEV

Cytochrome P450 3A4 = Cytochrome P450 3A4 (Homo sapiens, UniProt P08684); experiment: Inhibition of CYP3A4 (unknown origin); type: ADME
[7] = Fraction unbound in human plasma; type: ADME, cell-free
[8] = molecular target: T3, Probable G-protein coupled receptor 142 (Mus musculus, UniProt Q7TQN9); experiment: Agonist activity at mouse GPR142
T3 sequence (Q7TQN9 whole entry): T1 sequence (whole entry)
Summary of the method: (§2)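 HEK293 cells, plated at 25 000/well, were transiently transfected with 100 ng receptor plasmid per well. They were labelled overnight with 1.0 μCi/mL tritiated inositol in inositol-free DMEM/10% dialyzed FCS. Cells were then exposed to graded compound levels in HBSS/0.01% BSA with 10 mM LiCl for 1 h at 37 °C. Cells were lysed in cold 20 mM formic acid (5 h, 4 °C), and IP was captured on yttrium silicate SPA beads and read by scintillation counting. EC50 is the mean of three runs.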

[9] = Cmax in rat at 2 mg/kg, po; type: ADME, organism-based; design: dose 2 mg/kg, route oral; settings: in vivo
Summary of the method: (§3)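 Oral dosing used the ethyl ester prodrug. All pharmacokinetic calculations were based on the parent free acid in plasma.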

[10] = Fraction unbound in rat plasma; type: ADME, cell-free
[11] = Clearance in rat at 0.5 mg/kg, iv; type: ADME, organism-based; design: dose 0.5 mg/kg, route intravenous; settings: in vivo
[12] = Clearance in cynomolgus monkey at 0.5 mg/kg, iv; type: ADME, organism-based, Macaca fascicularis; design: dose 0.5 mg/kg, route intravenous; settings: in vivo
[13] = Bioavailability in cynomolgus monkey at 2 mg/kg, sc; type: ADME, organism-based, Macaca fascicularis; settings: in vivo
[14] = Metabolic stability in human liver microsomes assessed as compound remaining at 1 uM after 30 mins; type: ADME, Microsome; settings: read-out: Stability
Summary of the method: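 Compound at 1.0 μM was incubated for 30 min in human liver microsomes; percentage of intact compound remaining was determined.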

[15] = Cmax in cynomolgus monkey at 2 mg/kg, sc; type: ADME, organism-based, Macaca fascicularis; design: dose 2 mg/kg, route subcutaneous; settings: in vivo
[16] = molecular target: T1, Probable G-protein coupled receptor 142 (Mus musculus); experiment: Agonist activity at mouse GPR142 relative to tryptophan; summary of the method: as §1
[17] = Oral bioavailability in rat at 2 mg/kg; type: ADME, organism-based; settings: in vivo; summary of the method: as §3
[18] = Tmax in rat at 2 mg/kg, sc; type: ADME, organism-based; design: dose 2 mg/kg, route subcutaneous; settings: in vivo
[19] = Volume of distribution at steady state in rat at 0.5 mg/kg, iv; type: ADME, organism-based; design: dose 0.5 mg/kg, route intravenous; settings: in vivo, read-out: Vdss
[20] = Metabolic stability in rat liver microsomes assessed as compound remaining at 1 uM after 30 mins; type: ADME, Microsome; settings: read-out: Stability
Mus musculus [21] = organism: Mus musculus; experiment: Induction of insulin secretion in GPR142-deficient mouse islets at 3 to 10 uM by ELISA in presence of glucose; type: functional
Summary of the method: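 Islets isolated from wild-type and GPR142 knockout mice were incubated with test agent at 3.0 and 10.0 μM in the presence of 16.7 mM glucose, and insulin secretion was measured.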

[22] = Volume of distribution at steady state in cynomolgus monkey at 0.5 mg/kg, iv; type: ADME, organism-based, Macaca fascicularis; design: dose 0.5 mg/kg, route intravenous; settings: in vivo, read-out: Vdss
[23] = Cmax in cynomolgus monkey at 10 mg/kg, po; type: ADME, organism-based, Macaca fascicularis; design: dose 10 mg/kg, route oral; settings: in vivo; summary of the method: as §3
[24] = Tmax in cynomolgus monkey at 2 mg/kg, sc; type: ADME, organism-based, Macaca fascicularis; design: dose 2 mg/kg, route subcutaneous; settings: in vivo
[25] = molecular target: Voltage-gated inwardly rectifying potassium channel KCNH2 (Homo sapiens, UniProt Q12809); experiment: Inhibition of human ERG by patch clamp assay
[26] = Agonist activity at cynomolgus monkey GPR142; design: species or system Macaca fascicularis; summary of the method: as §2
Mus musculus [27] = experiment: Antidiabetic activity in wild type mouse assessed as reduction of plasma glucose AUC at 10 mg/kg, sc administered 15 mins before glucose challenge measured up to 90 mins; design: scale not given: the % may be the effect or the level left; settings: route subcutaneous
[28] = Fraction unbound in cynomolgus monkey plasma; type: ADME, cell-free, Macaca fascicularis
[29] = Tmax in cynomolgus monkey at 10 mg/kg, po; type: ADME, organism-based, Macaca fascicularis; design: dose 10 mg/kg, route oral; settings: in vivo; summary of the method: as §3
[30] = Cmax in rat at 2 mg/kg, sc; type: ADME, organism-based; design: dose 2 mg/kg, route subcutaneous; settings: in vivo
[31] = Tmax in rat at 2 mg/kg, po; type: ADME, organism-based; design: dose 2 mg/kg, route oral; settings: in vivo; summary of the method: as §3
[32] = Half life in cynomolgus monkey at 0.5 mg/kg, iv; type: ADME, organism-based, Macaca fascicularis; design: dose 0.5 mg/kg, route intravenous; settings: in vivo
[33] = molecular target: T4, Nuclear receptor subfamily 1 group I member 2 (Homo sapiens, UniProt O75469); experiment: Induction of human PXR activity
T4 sequence (O75469 whole entry): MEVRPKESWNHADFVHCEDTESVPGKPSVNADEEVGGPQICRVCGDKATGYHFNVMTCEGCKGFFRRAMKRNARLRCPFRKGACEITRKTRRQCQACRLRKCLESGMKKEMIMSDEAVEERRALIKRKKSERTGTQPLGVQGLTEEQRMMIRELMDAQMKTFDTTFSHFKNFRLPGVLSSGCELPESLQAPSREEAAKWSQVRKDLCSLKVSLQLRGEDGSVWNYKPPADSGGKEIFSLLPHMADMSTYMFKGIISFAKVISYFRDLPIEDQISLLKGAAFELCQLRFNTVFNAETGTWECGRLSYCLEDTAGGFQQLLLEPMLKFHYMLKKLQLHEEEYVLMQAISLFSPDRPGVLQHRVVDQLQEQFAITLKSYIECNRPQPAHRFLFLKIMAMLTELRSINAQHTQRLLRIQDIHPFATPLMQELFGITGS

[34] = Oral bioavailability in cynomolgus monkey at 10 mg/kg; type: ADME, organism-based, Macaca fascicularis; settings: in vivo; summary of the method: as §3

Sequence of Voltage-gated inwardly rectifying potassium channel KCNH2 (Q12809 whole entry): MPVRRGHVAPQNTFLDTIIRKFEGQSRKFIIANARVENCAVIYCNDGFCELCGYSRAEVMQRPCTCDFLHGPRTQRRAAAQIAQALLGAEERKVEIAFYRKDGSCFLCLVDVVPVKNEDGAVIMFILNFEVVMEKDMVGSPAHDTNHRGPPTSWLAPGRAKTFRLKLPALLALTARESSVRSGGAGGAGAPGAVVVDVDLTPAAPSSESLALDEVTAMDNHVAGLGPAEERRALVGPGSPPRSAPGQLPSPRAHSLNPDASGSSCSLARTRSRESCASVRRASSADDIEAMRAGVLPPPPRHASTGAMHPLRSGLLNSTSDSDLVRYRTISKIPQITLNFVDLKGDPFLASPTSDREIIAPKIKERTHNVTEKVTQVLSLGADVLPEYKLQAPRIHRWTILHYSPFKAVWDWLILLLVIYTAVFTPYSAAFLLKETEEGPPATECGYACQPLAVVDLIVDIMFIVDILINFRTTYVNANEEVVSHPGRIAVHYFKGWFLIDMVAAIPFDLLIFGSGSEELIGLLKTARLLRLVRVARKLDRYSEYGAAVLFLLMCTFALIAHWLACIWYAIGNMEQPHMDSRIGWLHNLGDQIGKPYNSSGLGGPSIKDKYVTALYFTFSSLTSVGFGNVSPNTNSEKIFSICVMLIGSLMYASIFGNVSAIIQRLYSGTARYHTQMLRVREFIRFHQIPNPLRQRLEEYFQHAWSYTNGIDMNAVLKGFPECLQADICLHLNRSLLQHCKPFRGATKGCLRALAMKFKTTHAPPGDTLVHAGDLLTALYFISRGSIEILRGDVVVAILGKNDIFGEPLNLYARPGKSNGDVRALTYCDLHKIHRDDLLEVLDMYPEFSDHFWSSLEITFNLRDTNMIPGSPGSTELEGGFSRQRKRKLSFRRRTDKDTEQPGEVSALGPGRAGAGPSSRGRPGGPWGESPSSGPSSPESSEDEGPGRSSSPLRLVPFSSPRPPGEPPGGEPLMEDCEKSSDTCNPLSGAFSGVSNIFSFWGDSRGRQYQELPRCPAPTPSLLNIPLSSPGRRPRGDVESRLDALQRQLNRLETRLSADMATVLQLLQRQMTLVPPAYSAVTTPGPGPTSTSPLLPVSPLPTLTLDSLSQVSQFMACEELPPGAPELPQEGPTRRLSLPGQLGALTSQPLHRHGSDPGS
Sequence of Cytochrome P450 2D6 (P10635 whole entry): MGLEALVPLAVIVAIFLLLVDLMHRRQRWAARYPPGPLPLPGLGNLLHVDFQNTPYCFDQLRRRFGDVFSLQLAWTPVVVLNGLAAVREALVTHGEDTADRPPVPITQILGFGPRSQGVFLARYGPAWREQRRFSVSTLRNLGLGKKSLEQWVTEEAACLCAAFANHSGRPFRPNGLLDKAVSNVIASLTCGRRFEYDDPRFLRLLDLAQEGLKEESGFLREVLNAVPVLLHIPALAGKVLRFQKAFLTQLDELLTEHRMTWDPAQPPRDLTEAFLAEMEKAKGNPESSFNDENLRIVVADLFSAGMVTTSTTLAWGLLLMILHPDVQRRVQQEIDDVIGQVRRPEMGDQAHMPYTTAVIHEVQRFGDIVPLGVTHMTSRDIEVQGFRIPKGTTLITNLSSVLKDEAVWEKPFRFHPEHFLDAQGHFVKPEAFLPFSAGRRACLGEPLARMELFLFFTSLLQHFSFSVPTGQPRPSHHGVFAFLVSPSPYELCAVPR
Sequence of Cytochrome P450 3A4 (P08684 whole entry): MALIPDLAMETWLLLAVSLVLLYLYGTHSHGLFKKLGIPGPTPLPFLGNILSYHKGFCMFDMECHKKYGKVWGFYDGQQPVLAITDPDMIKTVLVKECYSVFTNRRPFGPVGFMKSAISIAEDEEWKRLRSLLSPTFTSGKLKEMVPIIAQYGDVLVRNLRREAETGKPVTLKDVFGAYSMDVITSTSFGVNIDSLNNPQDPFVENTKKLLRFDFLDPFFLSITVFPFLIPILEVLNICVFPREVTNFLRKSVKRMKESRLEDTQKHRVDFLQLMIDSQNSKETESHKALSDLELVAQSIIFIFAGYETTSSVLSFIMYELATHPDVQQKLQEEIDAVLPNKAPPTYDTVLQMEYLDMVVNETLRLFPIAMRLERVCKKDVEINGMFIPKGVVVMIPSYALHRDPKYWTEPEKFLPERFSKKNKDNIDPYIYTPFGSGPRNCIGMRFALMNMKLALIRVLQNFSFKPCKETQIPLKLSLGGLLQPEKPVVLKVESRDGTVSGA

Cn1nc(-c2ccncc2)cc1NC(=O)[C@H](Cc1ccccc1)NCC(=O)O
bioavailability [1]: 81%
half-life [2]: 4.1 h
Activity (Mus musculus [3]): -28%
IC50 (Cytochrome P450 2D6): > 30 µM
Papp [4]: 9 nm/s
Activity [5]: Active
Emax (Macaca fascicularis): 79%
EC50 [6]: 0.052 µM
IC50 (Cytochrome P450 3A4): > 30 µM
fraction unbound [7]: 0.16
EC50 [8]: 0.031 µM
Cmax [9]: 0.17 µM
fraction unbound [10]: 0.01
clearance [11]: 0.15 L/h/kg
clearance [12]: 0.44 L/h/kg
bioavailability [13]: 100%
remaining at 0.5 h, 1 µM [14]: > 90%
Cmax [15]: 6.3 µM
Emax [16]: 73%
bioavailability [17]: 3%
Tmax [18]: 0.38 h
Vd [19]: 0.29 L/kg
remaining at 0.5 h, 1 µM [20]: > 90%
Activity (Mus musculus [21]): inactive
Vd [22]: 0.33 L/kg
Cmax [23]: 0.4 µM
Tmax [24]: 0.5 h
IC50 [25]: > 30 µM
EC50 [26]: 0.079 µM
Activity (Mus musculus [27]): -25%
fraction unbound [28]: 0.1
Tmax [29]: 4 h
Cmax [30]: 7.5 µM
Tmax [31]: 0.83 h
half-life [32]: 2.3 h
Activity [33]: Not Active
bioavailability [34]: 6%
